Screens from PubChem BioAssay.
Arrestin-AP2 inh: inhibitors of human beta-arrestin and AP2 interaction. FITC-arrestin peptide / GST-AP2 beads, flow cytometry; AP2 beta2 appendage carries R879A mutation. inhibition, % at 10 µM. hit rate 0.31% among 340,000;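 active means inhibition above a set limit, near 3 SD of compounds lacking own fluorescence, cut at about 54% in these data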;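 further: plate controls were DMSO wells for no effect and 5 µM unlabelled arrestin peptide for full effect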
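test system = AP2 appendage R879A on GSH beads | buffer or medium = PBS plus Tween 20 (0.05%) and BSA (0.1%) | incubation = 12 min plus 1 h, RT | detection = bead flow cytometry, FITC channel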
TbMetRS inhib: Trypanosoma brucei MetRS inhibition | purified T. brucei MetRS, ATP depletion, Kinase-Glo luminescence | inhibition, % at 11.9 µM | hit rate 0.4% among 360,000;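 active means inhibition above a per-plate cutoff of the control wells' mean inhibition plus 3 SD, cut at about 5.5% in these data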;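 further: 0% = DMSO wells median and 100% = median of wells with control inhibitor compound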
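Material – parasite MetRS enzyme · Medium – HEPES-MgCl2-KCl buffer plus DTT, spermine, BSA, pyrophosphatase · Reagent – ATP, methionine and E. coli bulk tRNA substrates · Times – 15 min enzyme-compound preincubation, 2 h reaction, 10 min detection, 25 °C · Measured by – luminescence of leftover ATP · Evaluation – percent inhibition relative to median high and low control wells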
MT1-MMP act inh: MT1-MMP (human) activation inhibition; HT1080 RFP-PRO-GFP cells, GFP/RFP ratio fluorescence, overnight; percent of plate control window, DMSO zero; AID 651647; P50281; hit rate 0.061% among 360,000; GFP/RFP ratio change, % at 20 µM;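 active means GFP/RFP ratio change of at least 30% with cell ATP level not reduced by more than half and red fluorescence within 50% of control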
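Test system: HT1080 RFP-PRO-GFP cells; Benchmarks: DMSO and RFP-L50D-GFP cell wells; Timing: cells overnight before dosing, compound overnight, 37 °C, 5% CO2; Compound: one 20 µM compound dose with 1% DMSO; Read-out: GFP/RFP fluorescence ratio.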
Rin1 Abl inh: inhibitors of human Rin1-Abl protein interaction | hit rate 0.4% among 360,000 | P00519+Q13671 | TR-FRET Rin1/Abl binding, biochemical | inhibition, % at 7.35 µM | AID 588664; in the data active means inhibition above about 5%, passing the limit was not always enough
SKN-1 inh: inhibitors of C. elegans SKN-1 | C. elegans VP596 Pgst-4::GFP/RFP ratio, acrylamide-induced, 24 h | inhibition, % at 21.8 µM | hit rate 0.49% among 360,000;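 active means interference check ratio from 0.5 to 1.5 plus GFP to RFP signal ratio inhibition reaching or exceeding a fixed threshold, cut at about 30% in these data, passing the limit was not always enough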
Arr AP2 CP1: human beta-arrestin and AP2 interaction inhibition, cherry pick; shares compounds with Arrestin-AP2 inh; GST-AP2 beads, FITC arrestin peptide binding, flow cytometry; GST-fused beta2-adaptin appendage, R879A mutant; inhibition, % at 10 µM; hit rate 2% among 1,300;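 active means inhibition above a set limit, roughly 3 SD of non-fluorescent compound noise, cut at about 38% in these data; inactive means inhibition at or below that limit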;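 further: loss of bead fluorescence from 50 nM FITC arrestin peptide bound to appendage; 0% = negative control wells and 100% = excess unlabelled arrestin peptide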
Target sequence (P63010 whole entry, looked up, the tested form may be a part, one chain of several): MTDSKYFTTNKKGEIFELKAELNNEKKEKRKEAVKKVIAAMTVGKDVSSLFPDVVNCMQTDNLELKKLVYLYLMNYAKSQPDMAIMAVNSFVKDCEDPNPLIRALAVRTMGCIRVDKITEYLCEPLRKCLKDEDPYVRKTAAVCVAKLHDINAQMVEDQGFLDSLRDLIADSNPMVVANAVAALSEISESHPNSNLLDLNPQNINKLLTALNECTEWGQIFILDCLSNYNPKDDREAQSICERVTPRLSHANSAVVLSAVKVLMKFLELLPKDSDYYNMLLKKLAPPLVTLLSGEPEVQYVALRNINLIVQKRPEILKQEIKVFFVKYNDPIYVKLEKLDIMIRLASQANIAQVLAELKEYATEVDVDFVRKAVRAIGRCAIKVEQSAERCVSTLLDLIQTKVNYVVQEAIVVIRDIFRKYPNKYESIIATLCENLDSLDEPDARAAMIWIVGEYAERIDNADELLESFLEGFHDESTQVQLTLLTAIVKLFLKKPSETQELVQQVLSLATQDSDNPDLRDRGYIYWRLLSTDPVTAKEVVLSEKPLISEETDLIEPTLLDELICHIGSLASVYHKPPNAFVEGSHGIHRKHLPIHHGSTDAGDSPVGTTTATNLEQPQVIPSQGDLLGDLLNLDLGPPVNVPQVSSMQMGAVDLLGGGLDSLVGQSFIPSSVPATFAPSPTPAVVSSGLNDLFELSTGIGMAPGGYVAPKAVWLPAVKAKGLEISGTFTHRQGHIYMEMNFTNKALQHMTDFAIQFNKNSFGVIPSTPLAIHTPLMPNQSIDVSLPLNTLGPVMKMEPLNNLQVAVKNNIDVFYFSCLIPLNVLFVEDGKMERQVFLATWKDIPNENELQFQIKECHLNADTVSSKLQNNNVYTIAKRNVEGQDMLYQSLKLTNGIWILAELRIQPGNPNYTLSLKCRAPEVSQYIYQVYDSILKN
GST GSH counter: counter-screen for beta-arrestin AP2 inhibitors: GST-GSH bead binding; AID 588338; shares compounds with Arrestin-AP2 inh; GST-fluorescein binding to GSH beads, fluorescence; inhibition, % at 10 µM; hit rate 2% among 1,300;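 active means inhibition above 50%, about 3 SD of the inhibition seen with non-fluorescent compounds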;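 further: fluorescein maleimide labelled GST captured on 4 micron glutathione beads; higher means more loss of bead fluorescence from quenching or blocked binding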
Numbers without * were called inactive; . = no result shown. A selection: hits, their analogues and other compounds. The true share with any hit is near 1.6%.

SMILES	Arrestin-AP2 inh	TbMetRS inhib	MT1-MMP act inh	Rin1 Abl inh	SKN-1 inh	Arr AP2 CP1	GST GSH counter
Clc1ccc(CNCCCSc2ncccn2)cc1	9.2	-0.4	-4.6	-1.2	2.9	.	.
COC(=O)c1cccc(NC(=O)CN(c2ccc3c(c2)OCO3)S(C)(=O)=O)c1C	61.1*	-0.5	-0.5	1.0	-28.4	7.4	4.8
Cc1ccc(CN2C(=O)CCC2C(=O)NCc2ccco2)cc1 (stereo not given)	92.3*	0.1	1.7	2.1	-1.7	13.2	1.0
c1ccc(Cc2c[nH]c3ccccc23)cc1	-5.0	-0.4	-4.9	-0.4	8.7	.	.
Cc1csc(=Nc2cccnc2)n1CC1CCCCC1	70.0*	-0.4	-0.9	2.5	2.3	-1.7	-8.3
CCc1nc2ccc(C(=O)Nc3ccc(C(N)=O)cc3)cn2c1N(CCC(C)C)CCN(C)C	.	-0.4	0.4	0.4	21.6	.	.
COc1cccc(CN2CC(C(=O)NCc3ncc(C)[nH]3)CCC2=O)c1 (stereo not given)	1.3	0.7	-1.3	-1.7	14.5	.	.
Cc1ccc(C(C)(C)NC(=O)C2CCC(=O)N(Cc3ccccc3F)C2)cc1 (stereo not given)	-3.9	-0.4	4.3	0.7	1.2	-5.1	3.2
CN(c1ccc(F)cc1)S(=O)(=O)c1ccc(Cl)c(C(=O)NCC2CCCO2)c1 (stereo not given)	8.4	0.0	-0.9	8.0	-8.9	.	.
CC(C)C[C@@H]1COc2cc(N3CCC[C@H]3CO)ccc2S(=O)(=O)N1	.	-0.5	3.5	.	-9.7	.	.
CC(C)CN1C(=O)CN(S(C)(=O)=O)CC1(C)C(=O)NC(C)C (stereo not given)	.	0.1	2.8	.	8.4	.	.
CCN1CCCC1Cn1cnc2c([nH]c3cccc(Cl)c32)c1=O (stereo not given)	25.8	-1.2	5.5	-4.0	-18.6	.	.
CCN1/C(=C/c2ccc3cc(C)ccc3[n+]2CC)Sc2ccc3sccc3c21	75.1*	-0.2	-20.1	-10.0	68.3	42.5*	139.7*
CCn1cc(C(=O)N[C@@H](C)C(=O)OC)c(=O)c2cc3c(cc21)OCO3	55.0*	-1.1	-2.0	1.9	-4.5	-1.5	-4.7
CC(CC(=O)Nc1ccc2c(c1)c(=O)n(C)n2-c1ccc2ccccc2c1)C(F)(F)F (stereo not given)	.	-0.3	6.5	-4.0	5.5	.	.
O=Nc1c(O)ccc2cc(S(=O)(=O)O)ccc12	-2.0	0.3	4.8	9.4	16.5	.	.
Cc1cc(NC(=O)c2cc(-c3ccc(C)s3)nc3ccccc23)no1	103.4*	-1.0	-2.1	1.5	-32.5	22.2	38.3
OC[C@@H]1CN(Cc2ccccc2)C[C@H](n2cnc3c(NC4CC4)ncnc32)O1	.	-0.2	1.4	1.9	7.8	.	.
CN(C(=O)c1cccc(NC(=O)Cc2cccc(NC(=O)C3CCCN(C(=O)C4CCCCC4)C3)c2)c1)C1CC1 (stereo not given)	29.6	0.0	-0.6	0.5	0.1	.	.
NS(=O)(=O)c1ccc(NC(=O)C2C3C=CC(C3)C2C(=O)O)cc1 (stereo not given)	57.8*	-0.9	-2.4	5.0	-2.0	24.1	-7.0
COc1ccccc1NS(=O)(=O)c1cccc(C(=O)NCC2(N(C)C)CCCCC2)c1	3.1	-0.1	2.6	4.9	14.7	-1.1	-14.7
CCCOc1ccc(C2C(C(=O)c3ccc(C)o3)=C(O)C(=O)N2Cc2ccco2)cc1OCC (stereo not given)	64.4*	-0.3	0.9	-3.7	-4.5	6.7	1.7
Cn1c(CC(=O)Nc2ccc(Cl)c(Cl)c2)n[nH]c1=S	3.9	1.6	1.2	-2.2	-3.1	.	.
CCN1/C(=C\c2ccc3cc(C)ccc3[n+]2CC)Sc2cc(C)c(C)cc21	-39.7	-0.7	-17.2	-8.2	64.8	.	.
CC(C)(C)Cc1c(-c2ccc(C#N)cc2)nc2ccc(Cl)cn12	.	-1.4	8.5	1.4	3.7	.	.
O=C(c1ccc(Cl)c(Cl)c1)N1CCC(=O)N([C@H](COCc2ccccc2)Cc2ccccc2)CC1	.	-0.3	-6.1	.	-1.7	.	.
CCCCCCCCCc1conc1C(=O)/C=C/c1ccco1	.	0.2	1.4	.	-8.0	.	.
